“And” between values parts separate entries of the source, which are not always exact repeats. Equal entries are not always repeated.
Test system: U2OS
Assay: Multiplex assay against U2OS
Type: toxicity, cell-based
Settings: human
How it was run: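 Live cells carried four stains from seeding: Hoechst33342, BioTracker Green Microtubule Cytoskeleton Dye, MitoTracker Red and Annexin V Alexa Fluor 680. They were imaged on a CQ1 microscope at 37°C and 5% CO2 after compound addition. Using CellPathfinder machine-learning gating, cells were split into Hoechst high-intensity objects or normal cells, normal cells into healthy, pyknosed or fragmented nuclei, and pyknosed cells into mitotic or apoptotic; tubulin, mitochondrial-mass and membrane-permeability phenotypes are per cents of healthy-nucleus cells.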

[1] = 12 h, 1 µM, compound concentration 1 uM
[2] = 12 h, 10 µM, compound concentration 10 uM
[3] = 24 h, 1 µM, compound concentration 1 uM
[4] = 24 h, 10 µM, compound concentration 10 uM
[5] = 48 h, 1 µM, compound concentration 1 uM
[6] = 48 h, 10 µM, compound concentration 10 uM

c1ccc2nc(N3CCNCC3)ccc2c1 [QUIPAZINE]
Population Apoptotic (%) [1]: 38.46% and 42.86% | Population Fragmented Nuclei (%) [1]: 2.12% and 3.18% | Population Healthy Nuclei (%) [1]: 85.61% and 83.44% | Population Hoechst High Intensity Objects (%) [1]: 0% | Population Membrane Permeable-Phenotype (%) [1]: 0.28% and 1.53% | Population Mitotic Cells (%) [1]: 61.54% and 57.14% | Population Normal (%) [1]: 100% | Population Pyknosed Nuclei (%) [1]: 12.26% and 13.38% | Population Tubulin-Different-Phenotype (%) [1]: 0.28% and 0% | Total Cell Count [1]: 424 and 157 | Population Apoptotic (%) [2]: 41.67% and 21.05% | Population Fragmented Nuclei (%) [2]: 2.14% and 2.94% | Population Healthy Nuclei (%) [2]: 88.24% and 85.88% | Population Hoechst High Intensity Objects (%) [2]: 0% | Population Membrane Permeable-Phenotype (%) [2]: 2.12% and 2.05% | Population Mitochondria Different-Phenotype (%) [2]: 0.61% and 9.59% | Population Mitotic Cells (%) [2]: 58.33% and 78.95% | Population Normal (%) [2]: 100% | Population Pyknosed Nuclei (%) [2]: 9.63% and 11.18% | Population Tubulin-Different-Phenotype (%) [2]: 1.21% and 0% | Total Cell Count [2]: 374 and 170 | Population Apoptotic (%) [3]: 52.86% and 39.13% | Population Fragmented Nuclei (%) [3]: 0.69% and 1.94% | Population Healthy Nuclei (%) [3]: 87.26% and 86.89% | Population Hoechst High Intensity Objects (%) [3]: 0.17% and 0% | Population Membrane Permeable-Phenotype (%) [3]: 0.79% and 3.91% | Population Mitochondria Different-Phenotype (%) [3]: 0.39% and 6.7% | Population Mitotic Cells (%) [3]: 47.14% and 60.87% | Population Normal (%) [3]: 99.83% and 100% | Population Pyknosed Nuclei (%) [3]: 12.05% and 11.17% | Population Tubulin-Different-Phenotype (%) [3]: 1.38% and 0% | Total Cell Count [3]: 582 and 206 | Population Apoptotic (%) [4]: 40.82% and 48% | Population Fragmented Nuclei (%) [4]: 0.76% and 0% | Population Healthy Nuclei (%) [4]: 89.87% and 89.41% | Population Hoechst High Intensity Objects (%) [4]: 0% | Population Membrane Permeable-Phenotype (%) [4]: 1.06% and 3.32% | Population Mitochondria Different-Phenotype (%) [4]: 0.43% and 6.16% | Population Mitotic Cells (%) [4]: 59.18% and 52% | Population Normal (%) [4]: 100% | Population Pyknosed Nuclei (%) [4]: 9.37% and 10.59% | Population Tubulin-Different-Phenotype (%) [4]: 1.28% and 0% | Total Cell Count [4]: 523 and 236 | Population Apoptotic (%) [5]: 43.56% and 50% | Population Fragmented Nuclei (%) [5]: 2.56% and 1.98% | Population Healthy Nuclei (%) [5]: 88.55% and 87.25% | Population Hoechst High Intensity Objects (%) [5]: 0% | Population Membrane Permeable-Phenotype (%) [5]: 0.9% and 1.95% | Population Mitochondria Different-Phenotype (%) [5]: 0.2% and 3.9% | Population Mitotic Cells (%) [5]: 56.44% and 50% | Population Normal (%) [5]: 100% | Population Pyknosed Nuclei (%) [5]: 8.9% and 10.76% | Population Tubulin-Different-Phenotype (%) [5]: 0.9% and 0.32% | Population Apoptotic (%) [6]: 39.47% and 52.17% | Population Fragmented Nuclei (%) [6]: 3.42% and 0.25% | Population Healthy Nuclei (%) [6]: 89.16% and 94.06% | Population Hoechst High Intensity Objects (%) [6]: 0% and 0.25% | Population Membrane Permeable-Phenotype (%) [6]: 0.99% and 2.63% | Population Mitochondria Different-Phenotype (%) [6]: 0.11% and 1.84% | Population Mitotic Cells (%) [6]: 60.53% and 47.83% | Population Normal (%) [6]: 100% and 99.75% | Population Pyknosed Nuclei (%) [6]: 7.42% and 5.69% | Population Tubulin-Different-Phenotype (%) [6]: 1.42% and 0.79% | Total Cell Count [6]: 1024 and 405

CCC(=O)N1CCN(c2ccc(-n3c(=O)ccc4cnc5ccc(-c6cnc7ccccc7c6)cc5c43)cc2C(F)(F)F)CC1 [TORIN1]
Population Apoptotic (%) [2]: 68% and 76% | Population Healthy Nuclei (%) [2]: 55% and 71% | Population Hoechst High Intensity Objects (%) [2]: 1% and 3% | Population Mitochondria Different-Phenotype (%) [2]: 7% | Population Normal (%) [2]: 98% and 96% | Population Tubulin-Different-Phenotype (%) [2]: 5% and 9% | Total Cell Count [2]: 288 and 109 | Population Apoptotic (%) [4]: 77% and 73% | Population Healthy Nuclei (%) [4]: 54% and 72% | Population Hoechst High Intensity Objects (%) [4]: 1% and 2% | Population Mitochondria Different-Phenotype (%) [4]: 9% | Population Normal (%) [4]: 98% and 97% | Population Tubulin-Different-Phenotype (%) [4]: 5% and 3% | Total Cell Count [4]: 287 and 115 | Population Apoptotic (%) [6]: 78% and 82% | Population Healthy Nuclei (%) [6]: 44% | Population Hoechst High Intensity Objects (%) [6]: 7% and 2% | Population Normal (%) [6]: 93% and 97% | Population Tubulin-Different-Phenotype (%) [6]: 8% and 5% | Total Cell Count [6]: 300 and 147

CC(C)(C)c1ccc(S(=O)(=O)Nc2ccc(Cl)cc2C(=O)c2cc[n+]([O-])cc2)cc1 [VERCIRNON]
Population Apoptotic (%) [1]: 77% and 100% | Population Fragmented Nuclei (%) [1]: 28% and 15% | Population Healthy Nuclei (%) [1]: 61% and 79% | Population Hoechst High Intensity Objects (%) [1]: 1% and 0% | Population Membrane Permeable-Phenotype (%) [1]: 8% | Population Mitochondria Different-Phenotype (%) [1]: 5% and 4% | Population Mitotic Cells (%) [1]: 22% and 0% | Population Normal (%) [1]: 98% and 99% | Population Pyknosed Nuclei (%) [1]: 10% and 5% | Population Tubulin-Different-Phenotype (%) [1]: 4% and 3% | Total Cell Count [1]: 307 and 156 | Population Apoptotic (%) [2]: 77% and 50% | Population Fragmented Nuclei (%) [2]: 24% and 21% | Population Healthy Nuclei (%) [2]: 68% and 77% | Population Hoechst High Intensity Objects (%) [2]: 1% and 0% | Population Mitochondria Different-Phenotype (%) [2]: 2% | Population Mitotic Cells (%) [2]: 22% and 50% | Population Normal (%) [2]: 98% and 99% | Population Pyknosed Nuclei (%) [2]: 6% and 1% | Total Cell Count [2]: 266 and 123 | Population Apoptotic (%) [3]: 89% and 92% | Population Fragmented Nuclei (%) [3]: 25% and 18% | Population Healthy Nuclei (%) [3]: 67% and 74% | Population Hoechst High Intensity Objects (%) [3]: 1% and 0% | Population Membrane Permeable-Phenotype (%) [3]: 8% and 2% | Population Mitochondria Different-Phenotype (%) [3]: 5% and 4% | Population Mitotic Cells (%) [3]: 10% and 7% | Population Normal (%) [3]: 98% and 99% | Population Pyknosed Nuclei (%) [3]: 7% | Population Tubulin-Different-Phenotype (%) [3]: 4% and 2% | Total Cell Count [3]: 357 and 183 | Population Apoptotic (%) [4]: 76% and 71% | Population Fragmented Nuclei (%) [4]: 21% and 22% | Population Healthy Nuclei (%) [4]: 72% | Population Hoechst High Intensity Objects (%) [4]: 2% and 1% | Population Mitochondria Different-Phenotype (%) [4]: 1% | Population Mitotic Cells (%) [4]: 23% and 28% | Population Normal (%) [4]: 97% and 98% | Population Pyknosed Nuclei (%) [4]: 5% and 4% | Total Cell Count [4]: 297 and 160 | Population Apoptotic (%) [5]: 82% and 84% | Population Fragmented Nuclei (%) [5]: 19% and 15% | Population Healthy Nuclei (%) [5]: 73% and 75% | Population Hoechst High Intensity Objects (%) [5]: 3% and 4% | Population Membrane Permeable-Phenotype (%) [5]: 5% and 7% | Population Mitochondria Different-Phenotype (%) [5]: 3% and 2% | Population Mitotic Cells (%) [5]: 17% and 15% | Population Normal (%) [5]: 96% and 95% | Population Pyknosed Nuclei (%) [5]: 6% and 9% | Population Tubulin-Different-Phenotype (%) [5]: 4% and 2% | Total Cell Count [5]: 515 and 296 | Population Apoptotic (%) [6]: 79% and 77% | Population Fragmented Nuclei (%) [6]: 18% and 26% | Population Healthy Nuclei (%) [6]: 75% and 65% | Population Hoechst High Intensity Objects (%) [6]: 1% and 2% | Population Membrane Permeable-Phenotype (%) [6]: 2% and 8% | Population Mitochondria Different-Phenotype (%) [6]: 1% and 5% | Population Mitotic Cells (%) [6]: 20% and 22% | Population Normal (%) [6]: 98% and 97% | Population Pyknosed Nuclei (%) [6]: 5% and 8% | Population Tubulin-Different-Phenotype (%) [6]: 1% and 11% | Total Cell Count [6]: 414 and 215

Reference: ChEMBL document CHEMBL5724801, “EUbOPEN Chemogenomics Library - Multiplex” (2024)
